Screens deposited in PubChem BioAssay by several laboratories.
Compounds with a hit are over-represented: about 3% of the library has one in this group of screens.
GC-B act = GC-B (human) receptor activation; HEK293-GC-B cells, CNP EC30, cGMP TR-FRET; 0% at EC30 CNP, 100% saturating CNP; AID 1920062; activation, % at 10 µM; P20594; 370,000 compounds, 0.11% hits;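 active = activation at 10 µM reaching about 35% in either raw or pattern-adjusted values, limit read from the data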
aDG glyco up = increases alpha dystroglycan glycosylation; Pro5-aDG cells, alpha-DG glycosylation AlphaScreen (IIH6); 0% Pro5, 100% B10-LARGE cell signal; 360,000 compounds, 0.22% hits; activation, % at 10 µM;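 active = activation of at least 8% versus controls, or a plate z-score of at least 8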;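 note: Pro5 are CHO cells carrying HIG-tagged alpha-DG that lacks glycosylation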
GRIN3A LBD mod = NR3A (human) ligand-binding domain modulation; NR3A LBD differential scanning fluorimetry, Tm shift; 0% = protein alone, 100% = glycine-bound protein; Tm shift relative to glycine control, % at 25 µM; 340,000 compounds, 2.5% hits; AID 1259313;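 active = melting temperature shift of at least 10% of the positive control shift, at one fixed dose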
JMJD2C inh = blocks human GASC-1 demethylase activity; inhibition, % at 2.35 µM; GST-JMJD2C(1-420) H3K9me3 demethylation, DELFIA europium; Q9H3R0; 330,000 compounds, 0.069% hits;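 active = more than half of a compound's replicate wells show inhibition beyond 50%, single wells judged on their own value; inconclusive = some, but no more than half, of replicates pass 50% inhibition; inactive = no replicate passes 50% inhibition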;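 note: signal counts dimethyl H3K9 product captured on neutravidin plate; 0% = median of DMSO wells and 100% = 0.3 times that DMSO median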
Lipid droplet = hepatic lipid droplet formation modulation; 240,000 compounds, 0.4% hits; inhibition, % at 6.5 µM; AML12 mouse hepatocytes, oleate lipid droplets, BODIPY imaging;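 active = lipid droplet intensity inhibited by at least 50%, with more than 500 cells counted; inconclusive = wells with under 300 cells, treated as cytotoxic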
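Material: mouse AML12 hepatocyte cell line, fixed after treatment; Timing: compound with oleate, overnight; Technique: high-content imaging of BODIPY-stained droplets and DAPI nuclei; Probe or stimulus: oleate, 100 µM final; Dosing: compound at 6.5 µM only.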
NPR1 activator = GC-A (human) enzyme activation; P16066; HEK293 GC-A cells, cGMP TR-FRET, EC30 ANP; 0% at EC30 ANP, 100% saturating ANP; activation, % at 10 µM; 370,000 compounds, 0.14% hits; AID 1671463; in the data active = activation above about 40%
Starred values were filed as active, the others as inactive; ? = inconclusive; . = not tested or not shown.

SMILES	GC-B act	aDG glyco up	GRIN3A LBD mod	JMJD2C inh	Lipid droplet	NPR1 activator
CCOc1ccc(CCNC(=O)Cn2ccc3ccccc3c2=O)cc1OCC	3	0	-1	9	50*	4
O=S(=O)(c1cccs1)N1CCCCC1	0	0	.	.	.	3
C=CCN1C(=O)c2n[nH]c(C)c2C1c1ccc(C)cc1 (stereo unspecified)	10	.	.	.	.	3
CSc1cccc(NC(=O)CCCOc2ccccc2)c1	0	0	1	3	0	-1
O=C(Nc1ccccc1O)c1ccccc1O	3	0	15*	-7	.	9
COc1ccc(NC(=S)Nc2ccc(OCc3ccccc3)cc2)c(OC)c1	4	0	10*	45	-5	2
CCOc1ccc(Cl)cc1/C=C1/C(=O)ON=C1C	3	0	3	1	-10	18
Cc1ccc2nc(Cl)c(/C=N/NC(=O)[C@H]3C[C@@H]3c3ccccc3)cc2c1	7	0	0	-5	105*	-6
O=C(O)c1ccccc1C(=O)NCc1c(Cl)cccc1Sc1ccc(Cl)cc1	0	0	-1	1	2	-1
CS(=O)(=O)c1ccccc1C(=O)Nc1ccc(-c2nc3ccccc3[nH]2)cc1	8	0	-6	-27	16	7
COCCN1C(=O)[C@H]2C[C@@]13O[C@H](c1ccc(C(F)(F)F)cc1)N=C3C[C@H](c1ccccc1)[C@H]2C	-3	.	.	.	.	-1
COc1ccc(NC(=O)Nc2cc(C)ccc2F)cc1	-1	0	-2	-2	-8	2
S=C(Nc1ccccc1)Nc1ccc(OCc2ccccc2)cc1	7	0	9	3	.	-1
Cc1cc(C)cc(NC(=O)N2CCC(c3nc4ccc(Cl)cc4[nH]3)CC2)c1	-5	.	.	.	.	-4
COCCNC(=O)/C(C#N)=C/c1cccc(/C=C(\C#N)C(=O)NCCOC)c1	25	0	1	0	-19	42*
CCOC(=O)C(Oc1ccc2c(-c3ccc(OC)cc3)cc(=O)oc2c1C)c1ccccc1 (stereo unspecified)	1	0	-1	14	.	2
CCOC(=O)COc1ccc(Br)cc1/C=C/c1[nH]c(=O)[nH]c(=O)c1[N+](=O)[O-]	1	0	161*	-3	-1	-4
Cn1c(N)c(C(=O)Nc2cccc(Cl)c2)c(=O)n(C)c1=O	-6	0	0	-6	12	47*
CC(Nc1nc2ncn(Cc3ccccc3)c2c(=O)[nH]1)C(=O)O (stereo unspecified)	-1	0	15*	-3	.	0
Cn1cccc1CC(=O)NN=C/C=C\c1ccco1	-2	.	.	.	.	-4
Cc1ccc(SC[C@H](Cc2ccccc2)N2CCN(CCc3ccccc3)CCC2=O)cc1	2	0	19*	5	-47	-2
O=C(COc1ccc(Cl)cc1)Nc1ccccc1Cl	2	0	2	-5	2	6
CCOC(=O)C1C[C@@H](O)C=CC1=O (stereo partly specified)	-4	.	.	.	.	2
O=C(O)c1cc(NC(=O)c2ccc3c(c2)C(=O)N(Cc2ccccc2)C3=O)cc(C(=O)O)c1	0	0	14*	-1	-1	-2
CCC/C(=N\NC(=O)CNC(=O)/C=C/c1ccco1)c1ccccc1	-9	0	10*	0	-21	0
SMILES	GC-B act	aDG glyco up	GRIN3A LBD mod	JMJD2C inh	Lipid droplet	NPR1 activator
COc1ccccc1CCNC(=O)Nc1cccc([N+](=O)[O-])c1	3	1	-1	2	-4	3
S=C(NN=C(C1CC1)C1CC1)Nc1ccccc1	0	1	11*	2	-24	-2
Cc1ccc(C(=O)N2CCN(c3ccccn3)CC2)cc1Cl	2	0	-1	2	-16	-3
O=C(NC(Cc1c[nH]c2ccccc12)c1nnc2n1CCCCC2)c1ccccc1Cl (stereo unspecified)	-6	1	11*	-4	.	0
Cc1[nH]n2c(=O)cc(-c3ccc([N+](=O)[O-])cc3)nc2c1-c1ccccc1	3	0	14*	11	.	-2
CNC(=O)c1sc(-c2ccc(Cl)cc2)nc1C	1	0	-2	8	13	46*
Cc1nc2scc(-c3cccs3)c2c(=O)[nH]1	-3	0	2	-3	-2	5
CCCOc1ccc(N2C(=O)CC(N(Cc3ccc(OC)cc3)C(=S)Nc3ccccc3)C2=O)cc1 (stereo unspecified)	-3	0	24*	-1	0	7
NC(=O)c1cc(-c2csc(-c3cccnc3)n2)ccc1O	-2	0	20*	9	-28	2
O=C(/C=C/c1ccccc1Cl)Nc1ccc2c(c1)C(=O)NC2=O	-10	0	7	-18	-3	-11
CCOCCOC(=O)c1[nH]c2c(c1C)C(=O)CC(c1cccs1)C2 (stereo unspecified)	-12	0	1	-3	?	2
Cn1ncc(Br)c1C(=O)Nc1ccc(Cl)cn1	1	0	13*	1	1	-2
COc1ccc(NS(=O)(=O)c2cccc(NC(=O)CCC(=O)c3ccc(Cl)cc3)c2)cc1	1	2	26*	7	-4	0
CC(C)c1nc2sc3c(=S)nc[nH]c3c2c2c1CCC2	-2	0	38*	-8	-1	5
COc1ccc(C(CNC(=O)c2cccc(S(=O)(=O)Nc3ccc(F)cc3)c2)N2CCCCC2)cc1 (stereo unspecified)	-4	0	3	.	.	-11
O=C(Nc1cccc(-c2csc(Nc3cccc(C(F)(F)F)c3)n2)c1)c1ccccc1	-7	0	29*	16	-60	-3
Cc1ccc(Oc2ccc(-c3nc(N)nc(N)n3)cc2)cc1C	-1	0	14*	-2	11	0
Cc1nn(Cc2ccc(F)cc2)c2sc(C(=O)Nc3ccc(N4CCOCC4)cc3N3CCOCC3)cc12	40*	-1	-1	-8	-59	32
COc1ccc(-c2cn[nH]c2-c2ccc(OCc3ccccc3F)cc2O)cc1OC	4	0	4	-17	-12	8
COc1ccc(NC(=O)Cn2c(=O)n(CC(=O)NCc3ccco3)c(=O)c3ccccc32)cc1	2	0	1	-1	.	2
Cc1ccc(-n2nc3ccc(NC(=O)c4ccc5c(c4)OCO5)cc3n2)cc1	2	0	13*	0	.	4
